According to ChEMBL document CHEMBL1122968, “Myocardial imaging agents: synthesis, characterization, and evaluation of (Z)- and (Z,E)-18-[82Br]bromo-5-tellura-17-octadecenoic acids” (J Med Chem, 1985):

Legend:
Rattus norvegicus [1] = test: Radioactivity was determined in blood tissues of female fischer 344 rats by intravenous administration after 1 hour; type: ADME, organism-based; details: in vivo
In short: (§1)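 Female Fischer 344 rats, 10–12 weeks, 170–200 g, fed ad libitum. The 82Br-labeled fatty acid was taken up in 0.5 mL absolute ethanol and added dropwise to stirred 6% bovine serum albumin at ~40 °C (final ethanol 10%), then 0.22-μm filtered. Dosing was a lateral tail vein injection under ether anesthesia. Rats were killed by cervical fracture at the stated time and blood was taken by cardiac puncture.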

Rattus norvegicus [2] = test: Radioactivity was determined in heart tissues of female fischer 344 rats by intravenous administration after 5 minutes; type: ADME, organism-based; details: in vivo; in short: as §1
Rattus norvegicus [3] = test: Radioactivity was determined in blood tissues of female fischer 344 rats by intravenous administration after 2 hours; type: ADME, organism-based; details: in vivo; in short: as §1
Rattus norvegicus [4] = test: Radioactivity was determined in blood tissues of female fischer 344 rats by intravenous administration after 30 minutes; type: ADME, organism-based; details: in vivo, 0.5 h; in short: as §1
Rattus norvegicus [5] = test: Radioactivity was determined in blood tissues of female fischer 344 rats by intravenous administration after 5 minutes; type: ADME, organism-based; details: in vivo; in short: as §1
Rattus norvegicus [6] = test: Radioactivity was determined in heart tissues of female fischer 344 rats by intravenous administration after 1 hour; type: ADME, organism-based; details: in vivo; in short: as §1
Rattus norvegicus [7] = test: Radioactivity was determined in heart tissues of female fischer 344 rats by intravenous administration after 2 hours; type: ADME, organism-based; details: in vivo; in short: as §1
Rattus norvegicus [8] = test: Radioactivity was determined in heart tissues of female fischer 344 rats by intravenous administration after 30 minutes; type: ADME, organism-based; details: in vivo, 0.5 h; in short: as §1
Rattus norvegicus [9] = test: Radioactivity was determined in kidneys of female fischer 344 rats by intravenous administration after 30 minutes; type: ADME, organism-based, Kidney; details: in vivo, 0.5 h; in short: as §1
Rattus norvegicus [10] = test: Radioactivity was determined in kidneys of female fischer 344 rats by intravenous administration after 5 minutes; type: ADME, organism-based, Kidney; details: in vivo; in short: as §1
Rattus norvegicus [11] = test: Radioactivity was determined in liver tissues of female fischer 344 rats by intravenous administration after 1 hour; type: ADME, organism-based; details: in vivo; in short: as §1
Rattus norvegicus [12] = test: Radioactivity was determined in liver tissues of female fischer 344 rats by intravenous administration after 2 hours; type: ADME, organism-based; details: in vivo; in short: as §1
Rattus norvegicus [13] = test: Radioactivity was determined in liver tissues of female fischer 344 rats by intravenous administration after 30 minutes; type: ADME, organism-based; details: in vivo, 0.5 h; in short: as §1
Rattus norvegicus [14] = test: Radioactivity was determined in liver tissues of female fischer 344 rats by intravenous administration after 5 minutes; type: ADME, organism-based; details: in vivo; in short: as §1
Rattus norvegicus [15] = test: Radioactivity was determined in lung tissues of female fischer 344 rats by intravenous administration after 1 hour; type: ADME, organism-based; details: in vivo; in short: as §1
Rattus norvegicus [16] = test: Radioactivity was determined in lung tissues of female fischer 344 rats by intravenous administration after 30 minutes; type: ADME, organism-based; details: in vivo, 0.5 h; in short: as §1
Rattus norvegicus [17] = test: Radioactivity was determined in lung tissues of female fischer 344 rats by intravenous administration after 5 minutes; type: ADME, organism-based; details: in vivo; in short: as §1
Rattus norvegicus [18] = test: Radioactivity was determined in thyroid of female fischer 344 rats by intravenous administration after 1 hour; type: ADME, organism-based, Thyroid gland; details: in vivo; in short: as §1
Rattus norvegicus [19] = test: Radioactivity was determined in thyroid of female fischer 344 rats by intravenous administration after 2 hours; type: ADME, organism-based, Thyroid gland; details: in vivo; in short: as §1
Rattus norvegicus [20] = test: Radioactivity was determined in thyroid of female fischer 344 rats by intravenous administration after 30 minutes; type: ADME, organism-based, Thyroid gland; details: in vivo, 0.5 h; in short: as §1
Rattus norvegicus [21] = test: Radioactivity was determined in thyroid of female fischer 344 rats by intravenous administration after 5 minutes; type: ADME, organism-based, Thyroid gland; details: in vivo; in short: as §1
Rattus norvegicus [22] = test: Radioactivity was determined in lung tissues of female fischer 344 rats by intravenous administration after 2 hours; type: ADME, organism-based; details: in vivo; in short: as §1
Rattus norvegicus [23] = test: Radioactivity was determined in blood tissues of female fischer 344 rats by intravenous administration after 1 day; type: ADME, organism-based; details: in vivo, 24 h; in short: as §1
Rattus norvegicus [24] = test: Radioactivity was determined in heart tissues of female fischer 344 rats by intravenous administration after 1 day; type: ADME, organism-based; details: in vivo, 24 h; in short: as §1
Rattus norvegicus [25] = test: Radioactivity was determined in liver tissues of female fischer 344 rats by intravenous administration after 1 day; type: ADME, organism-based; details: in vivo, 24 h; in short: as §1
Rattus norvegicus [26] = test: Radioactivity was determined in lung tissues of female fischer 344 rats by intravenous administration after 1 day; type: ADME, organism-based; details: in vivo, 24 h; in short: as §1

SMILES | Dose/g (Rattus norvegicus [1]) | Dose/g (Rattus norvegicus [2]) | Dose/g (Rattus norvegicus [4]) | Dose/g (Rattus norvegicus [5]) | Dose/g (Rattus norvegicus [6]) | Dose/g (Rattus norvegicus [8]) | Dose/g (Rattus norvegicus [9]) | Dose/g (Rattus norvegicus [10]) | Dose/g (Rattus norvegicus [11]) | Dose/g (Rattus norvegicus [13]) | Dose/g (Rattus norvegicus [14]) | Dose/g (Rattus norvegicus [15]) | Dose/g (Rattus norvegicus [16]) | Dose/g (Rattus norvegicus [17]) | other results
O=C(O)CCC[Te]CCCCCCCCCCC/C=C/I | 0.19% | 3.99% | – | – | – | – | – | – | – | – | – | – | – | – | –
O=C(O)CCC[Te]CCCCCCCCCCC/C=C/Br (stereo in doubt; form 1) | 0.43% | 2.77% | 0.61% | 0.13% | 3.01% | 2.51% | 1.49% | 1.62% | 5.47% | 6.13% | 7.33% | 1.61% | 1.53% | 1.26% | Dose/g (Rattus norvegicus [3]): 0.46%; Dose/g (Rattus norvegicus [7]): 2.56%; Dose/g (Rattus norvegicus [12]): 5%; Dose/g (Rattus norvegicus [18]): 9.26%; Dose/g (Rattus norvegicus [19]): 9.52%; Dose/g (Rattus norvegicus [20]): 10.86%; Dose/g (Rattus norvegicus [21]): 7.56%; Dose/g (Rattus norvegicus [22]): 1.49%
O=C(O)CCC[Te]CCCCCCCCCCC/C=C/Br (stereo in doubt; form 2) | 0.39% | 3.28% | 0.34% | 0.18% | 3.47% | 3.79% | 2.15% | 2.31% | 6.04% | 6.79% | 6.87% | 1.88% | 2.08% | 1.91% | Dose/g (Rattus norvegicus [23]): 0.88%; Dose/g (Rattus norvegicus [24]): 2.6%; Dose/g (Rattus norvegicus [25]): 3.15%; Dose/g (Rattus norvegicus [26]): 1.48%
